Test results: ChEMBL document CHEMBL3872272, “Synthesis and optimization of novel α-phenylglycinamides as selective TRPM8 antagonists” (Bioorg Med Chem, 2017)

What was measured:
[1] = Drug metabolism in rat plasma assessed as hydrolyzation of methyl ester to carboxylic acid; format: ADME, cell-free
[2] = Volume of distribution at steady state in Sprague-Dawley rat at 1 mg/kg, iv administered as single dose by LC-MS/MS method; format: ADME, organism-based; conditions: in vivo, read-out: Vdss
How it was run: (§1)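 Single oral (10 mg/kg) or intravenous (1 mg/kg) dose in rats, n = 3. Jugular vein blood taken at 2, 15 and 30 min and 1, 2, 4 and 6 h. Plasma concentrations measured by LC-MS/MS.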

[3] = Bioavailability in Sprague-Dawley rat at 10 mg/kg, po administered as single dose by LC-MS/MS method; format: ADME, organism-based; conditions: in vivo; how it was run: as §1
[4] = Tmax in Sprague-Dawley rat at 10 mg/kg, po administered as single dose by LC-MS/MS method; format: ADME, organism-based; conditions: in vivo; how it was run: as §1
[5] = Plasma concentration in Sprague-Dawley rat model of distension-induced rhythmic bladder contraction at 10 mg/kg, po measured after 3.5 hrs; format: ADME, organism-based
[6] = Cmax in Sprague-Dawley rat at 10 mg/kg, po administered as single dose by LC-MS/MS method; format: ADME, organism-based; parameters: dose 10 mg/kg, route oral; conditions: in vivo; how it was run: as §1
[7] = Plasma concentration in Sprague-Dawley rat model of distension-induced rhythmic bladder contraction at 1 mg/kg, iv measured after 15 mins; format: ADME, organism-based

Drug metabolism [1]	Vd [2] [L/kg]	bioavailability [3] [%]	Tmax [4] [min]	concentration at 3.5 h [5] [nM]	Cmax [6] [nM]	concentration at […] [7] [nM]	SMILES
Metabolite_Detected							COC(=O)[C@@H](c1ccccc1)N(Cc1cccc(OC)c1)C(=O)c1ccccc1
	1.2	59	50	> 1000	3230	1120	C[C@H](c1cc(F)cc(F)c1)N(C(=O)c1ccccc1)[C@@H](C(N)=O)c1ccccc1
